HSF1 inh: HSF1 inhibition | NIH3T3-HGL HSE-luciferase, MG132-induced, luminescence 8 h; stronger effect = lower value | activity change, negative = inhibition, % at 7.5 µM (by protocol) | hit rate 0.77% among 300,000;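 active means more than half of replicate wells show activity change below -50%, luminescence cut by over half; inconclusive means some wells, but at most half, below -50%; inactive means no replicate well below -50%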;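 further: luciferase reports HSF-1 transcriptional activity via heat shock element; 0% = median of DMSO wells and -100% = zero luminescence signal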
HIF activator: HIF pathway transcriptional activation. U2OS HRE-luciferase reporter, luminescence; normalized: DMSO 0%, desferrioxamine 100%. activation, % at 7.5 µM (by protocol). hit rate 0.32% among 300,000. AID 1910;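 active means mean activation of at least 10% of the iron chelator positive control signal, with at least half of replicates also reaching 10%; inconclusive means mean and replicate majority disagree about reaching 10%; inactive means mean and most replicates under 10%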
T cruzi repl: blocks replication of Trypanosoma cruzi. T. cruzi beta-gal in NIH3T3, luminescence, 90 h. AID 1885. hit rate 1.4% among 300,000. inhibition, % (no concentration beside the values);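 active means mean inhibition across valid replicates above about 55%, limit read from the data; inconclusive means mean below that limit but half or more replicates reach it; inactive means mean below it, under half of replicates reach it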;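 further: signal also drops with host cell toxicity which is not excluded here; 0% = plate median of DMSO wells and 100% = zero luminescence signal; higher percent means less beta-gal luminescence so fewer parasites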
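Material: NIH/3T3 host cells with β-galactosidase reporter T. cruzi; Input: 5,000 host fibroblasts per well; Medium: DMEM, 2% fetal bovine serum; Compound: 50 nL DMSO compound solution per well; Schedule: 3 h host attachment, then at least 90 h co-culture; Detection: luminescent β-galactosidase signal after 60 min lysis.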
Calb FLC: C. albicans growth modulation with fluconazole; C. albicans CaCi-2 + fluconazole, Alamar Blue growth, 48 h; hit rate 0.57% among 300,000; growth inhibition, % (concentration not given with the values); AID 1979;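 active means growth inhibition above about 58% in most replicates, limit read from the data, passing the limit was not always enough; inconclusive means exactly half the replicates above a set limit; inactive means most replicates below a set limit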;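 further: all wells also contain fluconazole at 8 µg/ml as a sub-toxic cotreatment; 0% = median of DMSO wells and 100% = median of geldanamycin control wells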
HSF1 activator: increases HSF-1 driven luciferase reporter signal; AID 504408; activation, % at 9 µM; hit rate 1.7% among 300,000; NIH3T3-HGL HSF-1 luciferase reporter, MG132, 8 h; 100% = twice DMSO control signal;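 active means mean replicate activation of at least 50% with a set share of replicates each reaching 50%; inconclusive means only one of those two conditions met; inactive means mean below 50% and too few replicates reaching it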;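 further: 0% = median of the neutral control wells and 100% = twice that signal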
* marks the source's active call; other numbers are inactive results; ? = inconclusive; . = not tested or not shown. Rows were chosen to be rich in hits. Some 4.4% of all compounds tested hit in one or more screens of this group.

SMILES | HSF1 inh | HIF activator | T cruzi repl | Calb FLC | HSF1 activator
Cc1nc(NC(=O)c2c(-c3ccccc3)noc2C)sc1C(=O)N(C)C | . | . | . | 120* | .
O=C(Nc1nc(-c2cccnc2)cs1)c1cccc([N+](=O)[O-])c1 | 5 | 3 | 7 | 2 | -3
O=C(NCc1ccccn1)c1ccco1 | 2 | 0 | -19 | -7 | 8
OCCC1CN(Cc2cccc3c2OCO3)CCN1C1CCCCC1 (stereo not given) | -5 | 0 | -20 | -8 | -6
C#CC(C)OC(=O)C(C)NC(=O)c1ccccc1 (stereo not given) | 0 | 0 | -19 | 18 | -6
Cc1ccc(N(CC2CO2)S(=O)(=O)c2ccc([N+](=O)[O-])cc2)cc1 (stereo not given) | 9 | -1 | 5 | 2 | 9
C/C(=N\OCc1ccc(C#N)cc1)c1cc2ccccc2o1 | -8 | 0 | 3 | 78* | 9
CCOC(=O)N1CCN(Cc2cc(Cl)c3cccnc3c2O)CC1 | -17 | 6 | 44 | 116* | -29
COc1ccc(C(=O)C2CCCN(C(=O)CCc3scnc3C)C2)c(C)c1 (stereo not given) | 8 | 0 | 23 | 19 | 13
O=C(OC1CCCCC1)c1cc2ccccc2oc1=O | 35 | 2 | -3 | -7 | 52*
CCOCCCNS(=O)(=O)c1ccc(-n2cnnn2)c(OC)c1 | 0 | 0 | -23 | -9 | 7
CCOC(=O)Cc1ccc2sc(-c3ccccc3)nc2c1 | 53 | 0 | -3 | -9 | 92*
COc1cccc(-c2nnc(-c3ccc(C)o3)o2)c1 | 28 | -4 | -25 | 1 | 63*
O=C(CSc1nnc(-c2ccncc2)n1-c1ccccc1Cl)Nc1ccc(C(=O)O)cc1 | 2 | 0 | -6 | 6 | -4
CCCn1c(/C=C/c2ccccc2)nc2ccccc21 | . | . | . | 33 | .
O=C(CCCN1C(=O)c2cccc3cccc(c23)C1=O)Nc1nccs1 | -2 | 0 | -1 | -2 | -1
CCc1ccc(S(=O)(=O)Nc2ccc(O)c3ccccc23)cc1 | 25 | 0 | 4 | 42 | 78*
Fc1ccc(Sc2nc(-c3ccccc3)nnc2C(F)(F)F)cc1 | 43 | 4 | 32 | -4 | 66*
CC(=O)Nc1ccc(NC(=O)CCN2C(=O)c3ccccc3C2=O)cc1 | -6 | -4 | -9 | 33 | 5
CN(C)C(CNc1ccc([N+](=O)[O-])cc1C#N)c1ccccc1 (stereo not given) | 5 | 0 | 3 | 0 | 3
CCOCCCNC(=S)Nc1cc(C)cc(C)c1 | -16 | 143* | -7 | -3 | -11
CCn1c(SCC(=O)N/N=C/c2ccc(OC)c(OC)c2)nc2ccccc21 | . | . | . | -1 | .
Cc1ccc(N2CCN(CCc3nc4cc(NC(=O)c5ccco5)ccc4n3C)CC2)cc1 | 25 | 0 | -8 | -33 | 69*
COC(=O)c1sc(NC(=O)/C=C/c2ccc(C)o2)nc1C | 28 | 1 | -19 | -17 | 57*
CCOC(=O)/C=C/C(=O)Nc1ccccc1-c1ccccc1NC(=O)/C=C/C(=O)OCC | -56* | 2 | 5 | 1 | -56
SMILES | HSF1 inh | HIF activator | T cruzi repl | Calb FLC | HSF1 activator
COc1ccc(-c2csc(Nc3ncccc3C)n2)cc1 | 22 | 3 | 26 | -2 | ?
COCCn1c(=O)[nH]c2cc(C(=O)NC3CCCCCC3)ccc2c1=O | -72* | 0 | -9 | 1 | -78
O=C(CCC1CCCN(C(=O)c2ccc3cc[nH]c3c2)C1)NCc1ccc(F)c(F)c1 (stereo not given) | 24 | 2 | 6 | -25 | 57*
Cc1ccc(-n2nc3c(N4CCC(C(=O)NCc5ccccc5C)CC4)nnc(C)c3c2C)cc1 | 5 | -6 | 36 | -16 | 29
CC(C)CNC(=O)c1cccc(NC(=O)c2ccc(Cl)c([N+](=O)[O-])c2)c1 | -8 | . | 39 | 6 | 1
O=C(O)CC(NC(=O)Cc1ccc([N+](=O)[O-])cc1)c1ccc2c(c1)OCO2 (stereo not given) | 8 | 0 | -5 | -4 | 16
O=C(c1ccco1)N1CCN(Cc2cc(=O)c(OCc3ccc([N+](=O)[O-])cc3)co2)CC1 | -7 | 0 | 5 | 2 | 0
COc1ccc2ccccc2c1CNC(C)CCc1ccccc1 (stereo not given) | 4 | -2 | 56* | ? | 8
Oc1ccc(Cl)cc1C1=NNC(c2cc(Br)cc3c2OCOC3)C1 (stereo not given) | 8 | 0 | 10 | 70* | 15
COc1ccc(N2C(=O)C(C)(C)C2c2c(O)ccc3ccccc23)cc1 (stereo not given) | -73* | -1 | 5 | 52 | -79
O=C(N/N=C/c1cc([N+](=O)[O-])ccc1O)C1C2CCCCC21 (stereo not given) | 1 | 1 | -15 | 101* | 4
CCOc1ccccc1CNC(=O)C1CCCN(c2nn3c(=O)cc(C)nc3s2)C1 (stereo not given) | 1 | 0 | -5 | -23 | -16
CCc1cc(C(=O)N2CCCC(N3CCN(c4cccc(C(F)(F)F)c4)CC3)C2)n(C)n1 (stereo not given) | -5 | 0 | -14 | 0 | -9
CC(C)CNC(=O)c1cccc(NC(=O)CSc2ccc(Cl)cc2)c1 | 8 | 0 | -6 | 4 | 14
Cc1ccc(N/C(N)=N/c2nc(C)cc(N3CCCCC3)n2)c(C)c1 | . | -1 | 69* | 14 | .
O=C(CN1CCC(N2CCCCC2)CC1)N1CCOCC1 | -1 | 0 | -12 | 1 | 18
O=C(CNc1ccc2ccccc2c1)N/N=C/c1ccc([N+](=O)[O-])o1 | 29 | 0 | 68* | 59 | 47
O=C(Oc1ccccc1/C=C\C(=O)c1cc2ccccc2o1)c1cccc(F)c1 | 199 | 5 | -28 | 2 | 235*
CCOC(=O)c1c(-c2ccccc2Cl)cn2ccccc12 | 33 | 0 | 4 | 91* | ?
CNc1nc2c(N)ncnc2n1[C@H]1O[C@@H](CO)[C@H](O)[C@@H]1O | -11 | -1 | -15 | -5 | -12
CC(C)(C)n1nnnc1C(c1cccc(C#N)c1)N1CCCc2ccccc21 (stereo not given) | -1 | 0 | 27 | 31 | -4
CCN1C(=O)S/C(=C/c2ccc(Sc3nc4ccccc4[nH]3)o2)C1=O | 29 | -1 | -18 | 10 | 58*
Cc1cc(C)c2c(N)c(C(=O)c3ccccc3Cl)sc2n1 | 3 | 0 | 56* | -4 | 5
Cc1cc(C)n(CCc2nc(-c3ccc(-c4ccccc4)cc3)cs2)n1 | 35 | 1 | -30 | 27 | 52*
